# Calls of active or inactive are those of the source. The calls are words filed in the database; no cut-off is given here.
# Experiments:
# MCF7 = assay: Cytotoxicity against human MCF7 cells assessed as growth inhibition after 24 to 72 hrs by MTT assay; assay type: functional, cell-based
# Outline: (§1)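 About 5000 cells/well were grown 24 h in RPMI-1640 with 10% FBS, then given fresh medium with compound at various concentrations (from 10 mM DMSO stocks) for 24, 48 and 72 h. MTT (5 mg/mL stock) was added for 2 h and formazan dissolved in DMSO. Absorbance was read at 595 nm and expressed as percent proliferation versus DMSO control.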
# MDA-MB-468 = assay: Cytotoxicity against human MDA-MB-468 cells assessed as growth inhibition after 24 to 72 hrs by MTT assay; assay type: functional, cell-based; outline: as §1
# [1] = Cytotoxicity against human H1299 cells assessed as growth inhibition after 24 to 72 hrs by MTT assay; assay type: functional, cell-based; settings: NCI-H1299; outline: as §1
# MDA-MB-231 [2] = assay: Induction of apoptosis in human MDA-MB-231 cells assessed as early apoptotic cells at 2.5 uM after 24 hrs by annexin V-propidium iodide/Alexa Fluor 488 staining-based flow cytometric analysis (reference value: 4.05 to 4.68%); assay type: functional
# MDA-MB-231 [3] = assay: Induction of apoptosis in human MDA-MB-231 cells assessed as early apoptotic cells at 5 uM after 24 hrs by annexin V-propidium iodide/Alexa Fluor 488 staining-based flow cytometric analysis (reference value: 4.05 to 4.68%); assay type: functional
# MDA-MB-231 [4] = assay: Induction of apoptosis in human MDA-MB-231 cells assessed as early apoptotic cells at 7.5 uM after 24 hrs by annexin V-propidium iodide/Alexa Fluor 488 staining-based flow cytometric analysis (reference value: 4.05 to 4.68%); assay type: functional
# MDA-MB-231 [5] = assay: Induction of apoptosis in human MDA-MB-231 cells assessed as early apoptotic cells at 10 uM after 24 hrs by annexin V-propidium iodide/Alexa Fluor 488 staining-based flow cytometric analysis (reference value: 4.05 to 4.68%); assay type: functional
# MDA-MB-231 [6] = assay: Induction of apoptosis in human MDA-MB-231 cells assessed as late apoptotic cells at 2.5 uM after 24 hrs by annexin V-propidium iodide/Alexa Fluor 488 staining-based flow cytometric analysis (reference value: 2.08 to 3.78%); assay type: functional
# Outline: (§2)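 MDA-MB-231 cells, about 2 × 10⁵ per well, seeded in triplicate and treated for 24 h in RPMI-1640 with 10% FBS. Stained with Alexa Fluor 488 annexin V and propidium iodide, then read by flow cytometry. AV+/PI+ events were counted as late apoptotic and reported as percentage of cells relative to control. Three independent experiments, mean ± SEM.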
# MDA-MB-231 [7] = assay: Induction of apoptosis in human MDA-MB-231 cells assessed as late apoptotic cells at 5 uM after 24 hrs by annexin V-propidium iodide/Alexa Fluor 488 staining-based flow cytometric analysis (reference value: 2.08 to 3.78%); assay type: functional; outline: as §2
# MDA-MB-231 [8] = assay: Induction of apoptosis in human MDA-MB-231 cells assessed as late apoptotic cells at 10 uM after 24 hrs by annexin V-propidium iodide/Alexa Fluor 488 staining-based flow cytometric analysis (reference value: 2.08 to 3.78%); assay type: functional; outline: as §2
# MDA-MB-231 [9] = assay: Induction of apoptosis in human MDA-MB-231 cells after 24 hrs by annexin V-propidium iodide/Alexa Fluor 488 staining-based flow cytometric analysis; assay type: functional, cell-based
# MDA-MB-231 [10] = assay: Induction of apoptosis in human MDA-MB-231 cells assessed as depolarization of mitochondrial membrane potential after 24 hrs by JC-1 staining-based flow cytometric analysis; assay type: functional, cell-based
# Outline: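 Cells were seeded in 60 mm dishes, grown 24 h, then treated with compound for 24 h. Cells were stained with JC-1 and analysed by flow cytometry. Depolarization was read as green-only cells and as a fall in red/green fluorescence ratio, normalized to control. Three independent experiments, mean ± SEM.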
# MDA-MB-231 [11] = assay: Cell cycle arrest in human MDA-MB-231 cells assessed as accumulation at G0/G1 phase at 2.5 uM after 24 hrs by propidium iodide staining-based flow cytometric analysis (reference value: 44.3 to 47.1%); assay type: functional
# MDA-MB-231 [12] = assay: Cell cycle arrest in human MDA-MB-231 cells assessed as accumulation at S phase at 2.5 uM after 24 hrs by propidium iodide staining-based flow cytometric analysis (reference value: 32.5 to 34.7%); assay type: functional
# MDA-MB-231 [13] = assay: Cell cycle arrest in human MDA-MB-231 cells assessed as accumulation at G2/M phase at 2.5 uM after 24 hrs by propidium iodide staining-based flow cytometric analysis (reference value: 18.2 to 23.1%); assay type: functional
# MDA-MB-231 [14] = assay: Cell cycle arrest in human MDA-MB-231 cells assessed as accumulation at G0/G1 phase at 5 uM after 24 hrs by propidium iodide staining-based flow cytometric analysis (reference value: 44.3 to 47.1%); assay type: functional
# MDA-MB-231 [15] = assay: Cell cycle arrest in human MDA-MB-231 cells assessed as accumulation at S phase at 5 uM after 24 hrs by propidium iodide staining-based flow cytometric analysis (reference value: 32.5 to 34.7%); assay type: functional
# MDA-MB-231 [16] = assay: Cell cycle arrest in human MDA-MB-231 cells assessed as accumulation at G2/M phase at 5 uM after 24 hrs by propidium iodide staining-based flow cytometric analysis (reference value: 18.2 to 23.1%); assay type: functional
# MDA-MB-231 [17] = assay: Cell cycle arrest in human MDA-MB-231 cells assessed as accumulation at G0/G1 phase at 7.5 uM after 24 hrs by propidium iodide staining-based flow cytometric analysis (reference value: 44.3 to 47.1%); assay type: functional
# MDA-MB-231 [18] = assay: Cell cycle arrest in human MDA-MB-231 cells assessed as accumulation at S phase at 7.5 uM after 24 hrs by propidium iodide staining-based flow cytometric analysis (reference value: 32.5 to 34.7%); assay type: functional
# MDA-MB-231 [19] = assay: Cell cycle arrest in human MDA-MB-231 cells assessed as accumulation at G2/M phase at 7.5 uM after 24 hrs by propidium iodide staining-based flow cytometric analysis (reference value: 18.2 to 23.1%); assay type: functional
# MDA-MB-231 [20] = assay: Cell cycle arrest in human MDA-MB-231 cells assessed as accumulation at G2/M phase after 24 hrs by propidium iodide staining-based flow cytometric analysis; assay type: functional
# 4T1 = assay: Antitumor activity against mouse 4T1 cells allografted in Balb/c mouse assessed as tumor growth inhibition at 10 mg/kg, po administered every alternative day for 5 weeks measured twice a week during compound dosing relative to control; assay type: functional
# Outline: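 4T1 cells (7 × 10⁵) were injected into the second right mammary fat pad of 8-week-old female Balb/c mice, with a booster of about 5 × 10⁵ cells 4 days later. One week after the booster, dosing began at 10 mg/kg by oral gavage on alternate days for 5 weeks (n = 6). Controls received vehicle. Tumor size and body weight were measured twice weekly.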
# Mus musculus = assay: Toxicity in Balb/c mouse allografted with mouse 4T1 cells assessed as reduction in body weight at 10 mg/kg, po administered every alternative day for 5 weeks measured twice a week during compound dosing; assay type: organism-based; parameters: dose 10 mg/kg, route oral; settings: in vivo, 840 h
# Outline: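 Female Balb/c mice, 8 weeks old, given 7 × 10⁵ 4T1 cells into the second right mammary fat pad, plus a booster of about 5 × 10⁵ cells after 4 days. One week later, 10 mg/kg by oral gavage on alternate days for 5 weeks, n = 6. Vehicle-dosed controls. Body weight and tumour size measured twice weekly.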
# MDA-MB-231 [21] = assay: Antimigratory activity against human MDA-MB-231 cells at >= 2.5 uM after 48 hrs by transwell assay
compound,measurement,setting,value
COC(=O)c1cc2c3ccccc3[nH]c2c2cn(-c3ccc(C(F)(F)F)cc3)c[n+]12.[Cl-],IC50,MCF7,14.2 µM
same,IC50,MDA-MB-468,11.1 µM
same,IC50,[1],4.48 µM
same,Activity,MDA-MB-231 [2],4.4%
same,Activity,MDA-MB-231 [3],5.23%
same,Activity,MDA-MB-231 [4],9.28%
same,Activity,MDA-MB-231 [5],14.3%
same,Activity,MDA-MB-231 [6],2.87%
same,Activity,MDA-MB-231 [7],2.31%
same,Activity,MDA-MB-231 [8],14.31%
same,Activity,MDA-MB-231 [9],Dose-dependent effect
same,Activity,MDA-MB-231 [10],Dose-dependent effect
same,Activity,MDA-MB-231 [11],50.4%
same,Activity,MDA-MB-231 [12],26.7%
same,Activity,MDA-MB-231 [13],22.8%
same,Activity,MDA-MB-231 [14],45.3%
same,Activity,MDA-MB-231 [15],19%
same,Activity,MDA-MB-231 [16],35.5%
same,Activity,MDA-MB-231 [17],34.1%
same,Activity,MDA-MB-231 [18],27.6%
same,Activity,MDA-MB-231 [19],38.2%
same,Activity,MDA-MB-231 [20],Dose-dependent effect
same,inhibition in vivo at 10 mg/kg,"4T1; 4T1, 840 h, read-out: TGI",20%
same,Activity,Mus musculus,Non-toxic
same,Activity,MDA-MB-231 [21],Active
COC(=O)c1cc2c3ccccc3[nH]c2c2cn(-c3ccc(F)cc3Cl)c[n+]12.[Cl-],IC50,MCF7,6.8 µM
same,IC50,MDA-MB-468,5.94 µM
same,IC50,[1],5.13 µM
same,Activity,MDA-MB-231 [2],2.21%
same,Activity,MDA-MB-231 [3],4.72%
same,Activity,MDA-MB-231 [4],12.14%
same,Activity,MDA-MB-231 [5],14.4%
same,Activity,MDA-MB-231 [6],1.16%
same,Activity,MDA-MB-231 [7],3.26%
same,Activity,MDA-MB-231 [8],11.92%
same,Activity,MDA-MB-231 [9],Dose-dependent effect
same,Activity,MDA-MB-231 [10],Dose-dependent effect
same,Activity,MDA-MB-231 [11],46.7%
same,Activity,MDA-MB-231 [12],29.8%
same,Activity,MDA-MB-231 [13],23.4%
same,Activity,MDA-MB-231 [14],46.6%
same,Activity,MDA-MB-231 [15],21.8%
same,Activity,MDA-MB-231 [16],33.9%
same,Activity,MDA-MB-231 [17],31.1%
same,Activity,MDA-MB-231 [18],28.22%
same,Activity,MDA-MB-231 [19],40.6%
same,Activity,MDA-MB-231 [20],Dose-dependent effect
same,TGI,4T1,inactive
same,Activity,Mus musculus,Non-toxic
same,Activity,MDA-MB-231 [21],Active
COC(=O)c1cc2c3ccccc3[nH]c2c2cn(-c3ccc(C)cc3Br)c[n+]12.[Cl-],IC50,MCF7,6.9 µM
same,IC50,MDA-MB-468,5.78 µM
same,IC50,[1],7.8 µM
same,Activity,MDA-MB-231 [2],5.42%
same,Activity,MDA-MB-231 [3],6.93%
same,Activity,MDA-MB-231 [4],24.22%
same,Activity,MDA-MB-231 [5],55.63%
same,Activity,MDA-MB-231 [6],3.49%
same,Activity,MDA-MB-231 [7],4.06%
same,Activity,MDA-MB-231 [8],25.32%
same,Activity,MDA-MB-231 [9],Dose-dependent effect
same,Activity,MDA-MB-231 [10],Dose-dependent effect
same,Activity,MDA-MB-231 [11],56.8%
same,Activity,MDA-MB-231 [12],19.5%
same,Activity,MDA-MB-231 [13],23.6%
same,Activity,MDA-MB-231 [14],47.3%
same,Activity,MDA-MB-231 [15],17.9%
same,Activity,MDA-MB-231 [16],34.7%
same,Activity,MDA-MB-231 [17],43%
same,Activity,MDA-MB-231 [18],24.4%
same,Activity,MDA-MB-231 [19],32.5%
same,Activity,MDA-MB-231 [20],Dose-dependent effect
same,TGI,4T1,inactive
same,Activity,Mus musculus,Non-toxic
same,Activity,MDA-MB-231 [21],Active

# Reference: ChEMBL document CHEMBL3425411, “Synthesis of β-Carboline-Based N-Heterocyclic Carbenes and Their Antiproliferative and Antimetastatic Activities against Human Breast Cancer Cells” (J Med Chem, 2015)
